According to ChEMBL document CHEMBL1165950, “Design and synthesis of new potent anticancer pyrazoles with high FLT3 kinase inhibitory selectivity” (Bioorg Med Chem, 2010):

Columns and labels:
Type in all cases: functional
PC-3 = assay: Cytotoxicity against human PC3 cells assessed as cell growth at 10 uM; settings: read-out: Activity
Outline: (§1)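 NCI-60 screen: cells grown in RPMI 1640 with 5% FBS and 2 mM L-glutamine, plated at 5000–40,000 cells/well according to doubling time, and preincubated 24 h at 37 °C, 5% CO2. The single 10 µM dose (DMSO stock) was added, then incubated 48 h. Cells were TCA-fixed and stained with 0.4% SRB, read at 515 nm, and growth % calculated against time-zero and control plates.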

MOLT-4 = assay: Cytotoxicity against human MOLT4 cells assessed as cell growth at 10 uM; settings: read-out: Activity; outline: as §1
A549 = assay: Cytotoxicity against human A549 cells assessed as cell growth at 10 uM; settings: read-out: Activity
Outline: (§2)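 Single-dose NCI-60 screen at 10 µM. Cells were grown in RPMI 1640 with 5% FBS and 2 mM L-glutamine, then treated for 48 h at 37 °C. Protein was measured by SRB staining with absorbance at 515 nm. Percentage growth was recorded, and inhibition percentage was calculated as 100 minus growth percentage.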

MDA-MB-231 = assay: Cytotoxicity against human MDA-MB-231 cells assessed as cell growth at 10 uM; settings: read-out: Activity; outline: as §1
[1] = Cytotoxicity against human […] cells assessed as cell growth at 10 uM; settings: read-out: Activity; outline: as §1
DU-145 = assay: Cytotoxicity against human DU145 cells assessed as cell growth at 10 uM; settings: read-out: Activity; outline: as §2
BT-549 = assay: Cytotoxicity against human BT549 cells assessed as cell growth at 10 uM; settings: read-out: Activity; outline: as §2
K562 = assay: Cytotoxicity against human K562 cells assessed as cell growth at 10 uM; settings: read-out: Activity; outline: as §2
SF-268 = assay: Cytotoxicity against human SF268 cells assessed as cell growth at 10 uM; settings: read-out: Activity; outline: as §1
HL-60(TB) = assay: Cytotoxicity against human HL-60(TB) cells assessed as cell growth at 10 uM; settings: read-out: Activity
Outline: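 NCI 60-cell panel screen at a single concentration of 10 µM. Cells are grown in RPMI 1640 with 5% FBS and 2 mM L-glutamine and read by SRB protein staining at 515 nm. Percent growth is measured relative to time-zero and untreated controls; inhibition % is 100 minus growth %.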

HCT-15 = assay: Cytotoxicity against human HCT15 cells assessed as cell growth at 10 uM; settings: read-out: Activity; outline: as §2
CAKI-1 = assay: Cytotoxicity against human Caki1 cells assessed as cell growth at 10 uM; settings: read-out: Activity; outline: as §2
M14 = assay: Cytotoxicity against human M14 cells assessed as cell growth at 10 uM; settings: read-out: Activity; outline: as §1
SW-620 = assay: Cytotoxicity against human SW620 cells assessed as cell growth at 10 uM; settings: read-out: Activity; outline: as §1
HT-29 = assay: Cytotoxicity against human HT-29 cells assessed as cell growth at 10 uM; settings: read-out: Activity; outline: as §2
[2] = Cytotoxicity against human Hs 578T cells assessed as cell growth at 10 uM; settings: read-out: Activity; outline: as §2
OVCAR-4 = assay: Cytotoxicity against human OVCAR4 cells assessed as cell growth at 10 uM; settings: read-out: Activity; outline: as §1
MDA-MB-435 = assay: Cytotoxicity against human MDA-MB-435 cells assessed as cell growth at 10 uM; settings: read-out: Activity; outline: as §1
786-0 = assay: Cytotoxicity against human 786-0 cells assessed as cell growth at 10 uM; settings: read-out: Activity; outline: as §2
CCRF-CEM = assay: Cytotoxicity against human CCRF-CEM cells assessed as cell growth at 10 uM; settings: read-out: Activity; outline: as §2
COLO 205 = assay: Cytotoxicity against human COLO205 cells assessed as cell growth at 10 uM; settings: read-out: Activity; outline: as §2
UACC-257 = assay: Cytotoxicity against human UACC257 cells assessed as cell growth at 10 uM; settings: read-out: Activity; outline: as §1
ACHN = assay: Cytotoxicity against human ACHN cells assessed as cell growth at 10 uM; settings: read-out: Activity; outline: as §2
HCT-116 = assay: Cytotoxicity against human HCT116 cells assessed as cell growth at 10 uM; settings: read-out: Activity; outline: as §2
SK-MEL-28 = assay: Cytotoxicity against human SK-MEL-28 cells assessed as cell growth at 10 uM; settings: read-out: Activity; outline: as §1
EKVX = assay: Cytotoxicity against human EKVX cells assessed as cell growth at 10 uM; settings: read-out: Activity; outline: as §2
KM12 = assay: Cytotoxicity against human KM12 cells assessed as cell growth at 10 uM; settings: read-out: Activity; outline: as §1
MCF7 = assay: Cytotoxicity against human MCF7 cells assessed as cell growth at 10 uM; settings: read-out: Activity; outline: as §1
OVCAR-3 = assay: Cytotoxicity against human OVCAR-3 cells assessed as cell growth at 10 uM; settings: read-out: Activity; outline: as §1
SNB-19 = assay: Cytotoxicity against human SNB19 cells assessed as cell growth at 10 uM; settings: read-out: Activity; outline: as §1
U-251 = assay: Cytotoxicity against human U251 cells assessed as cell growth at 10 uM; settings: read-out: Activity; outline: as §1
NCI-H460 = assay: Cytotoxicity against human NCI-H460 cells assessed as cell growth at 10 uM; settings: read-out: Activity; outline: as §1
SR = assay: Cytotoxicity against human SR cells assessed as cell growth at 10 uM; settings: read-out: Activity; outline: as §1
OVCAR-5 = assay: Cytotoxicity against human OVCAR5 cells assessed as cell growth at 10 uM; settings: read-out: Activity; outline: as §1
HOP-62 = assay: Cytotoxicity against human HOP62 cells assessed as cell growth at 10 uM; settings: read-out: Activity; outline: as §2
MDA-MB-468 = assay: Cytotoxicity against human MDA-MB-468 cells assessed as cell growth at 10 uM; settings: read-out: Activity; outline: as §1
OVCAR-8 = assay: Cytotoxicity against human OVCAR8 cells assessed as cell growth at 10 uM; settings: read-out: Activity; outline: as §1
RXF 393 = assay: Cytotoxicity against human RXF393 cells assessed as cell growth at 10 uM; settings: read-out: Activity; outline: as §1
NCI-H23 = assay: Cytotoxicity against human NCI-H23 cells assessed as cell growth at 10 uM; settings: read-out: Activity; outline: as §1
SNB-75 = assay: Cytotoxicity against human SNB75 cells assessed as cell growth at 10 uM; settings: read-out: Activity; outline: as §1
T47D = assay: Cytotoxicity against human T47D cells assessed as cell growth at 10 uM; settings: read-out: Activity; outline: as §1
IGROV-1 = assay: Cytotoxicity against human IGROV1 cells assessed as cell growth at 10 uM; settings: read-out: Activity; outline: as §2
SK-OV-3 = assay: Cytotoxicity against human SKOV3 cells assessed as cell growth at 10 uM; settings: read-out: Activity; outline: as §1
SK-MEL-5 = assay: Cytotoxicity against human SK-MEL-5 cells assessed as cell growth at 10 uM; settings: read-out: Activity; outline: as §1
Malme-3M = assay: Cytotoxicity against human MALME-3M cells assessed as cell growth at 10 uM; settings: read-out: Activity; outline: as §1
A498 = assay: Cytotoxicity against human A498 cells assessed as cell growth at 10 uM; settings: read-out: Activity; outline: as §2
UO-31 = assay: Cytotoxicity against human UO31 cells assessed as cell growth at 10 uM; settings: read-out: Activity; outline: as §1
SN12C = assay: Cytotoxicity against human SN12C cells assessed as cell growth at 10 uM; settings: read-out: Activity; outline: as §1
HOP-92 = assay: Cytotoxicity against human HOP92 cells assessed as cell growth at 10 uM; settings: read-out: Activity; outline: as §2
NCI-H522 = assay: Cytotoxicity against human NCI-H522 cells assessed as cell growth at 10 uM; settings: read-out: Activity; outline: as §1
SK-MEL-2 = assay: Cytotoxicity against human SK-MEL-2 cells assessed as cell growth at 10 uM; settings: read-out: Activity; outline: as §1
SF-539 = assay: Cytotoxicity against human SF539 cells assessed as cell growth at 10 uM; settings: read-out: Activity; outline: as §1
LOX IMVI = assay: Cytotoxicity against human LOXIMVI cells assessed as cell growth at 10 uM; settings: read-out: Activity; outline: as §1
SF-295 = assay: Cytotoxicity against human SF295 cells assessed as cell growth at 10 uM; settings: read-out: Activity; outline: as §1
NCI-H322M = assay: Cytotoxicity against human NCI-H322M cells assessed as cell growth at 10 uM; settings: read-out: Activity; outline: as §1
HCC 2998 = assay: Cytotoxicity against human HCC2998 cells assessed as cell growth at 10 uM; settings: read-out: Activity; outline: as §2
UACC-62 = assay: Cytotoxicity against human UACC62 cells assessed as cell growth at 10 uM; settings: read-out: Activity; outline: as §1
TK-10 = assay: Cytotoxicity against human TK10 cells assessed as cell growth at 10 uM; settings: read-out: Activity; outline: as §1
NCI/ADR-RES = assay: Cytotoxicity against human NCI/ADR-RES cells assessed as cell growth at 10 uM; settings: read-out: Activity; outline: as §1
[3] = Growth inhibition of human NCI60 cells at 10 uM after 48 hrs by sulforhodamine B assay relative to control; settings: NCI60, 48 h, read-out: GI
Outline: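 Single-dose NCI screen at 10 µM across the 60-line panel, 48 h exposure at 37 °C after a 24 h preincubation. Adherent cells were fixed with cold TCA and stained with 0.4% SRB, and absorbance was read at 515 nm. Inhibition % was taken as 100 minus growth %, and the mean across all lines was reported.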

NCI-H226 = assay: Cytotoxicity against human NCI-H226 cells assessed as cell growth at 10 uM; settings: read-out: Activity; outline: as §1

`COc1cc(C)cc(-c2nn(CC#N)cc2-c2ccnc(-c3ccc(C#N)cc3)c2)c1` showed a growth at 10 µM (PC-3) of 85.9%, a growth at 10 µM (MOLT-4) of 71.8% and a growth at 10 µM (A549) of 83.6%. The growth at 10 µM (MDA-MB-231) was 80.8%, the growth at 10 µM [1] was 89.7% and the growth at 10 µM (DU-145) was 109%. For the same compound, the growth at 10 µM (BT-549) was 99.3%, the growth at 10 µM (K562) was 82% and the growth at 10 µM (SF-268) was 106%. It also gave a growth at 10 µM (HL-60(TB)) of 93.6%, a growth at 10 µM (HCT-15) of 75.9% and a growth at 10 µM (CAKI-1) of 82.2%. For the same compound, the growth at 10 µM (M14) was 104%, the growth at 10 µM (SW-620) was 101% and the growth at 10 µM (HT-29) was 85.2%. The growth at 10 µM [2] was 93.4%, the growth at 10 µM (OVCAR-4) was 76.2% and the growth at 10 µM (MDA-MB-435) was 102%. For the same compound, the growth at 10 µM (786-0) was 96.5%, the growth at 10 µM (CCRF-CEM) was 85.6% and the growth at 10 µM (COLO 205) was 95.8%. For the same compound, the growth at 10 µM (UACC-257) was 89.8%, the growth at 10 µM (ACHN) was 81.4% and the growth at 10 µM (HCT-116) was 80.3%. It also gave a growth at 10 µM (SK-MEL-28) of 104%, a growth at 10 µM (EKVX) of 92% and a growth at 10 µM (KM12) of 102%. It also gave a growth at 10 µM (MCF7) of 43.3%, a growth at 10 µM (OVCAR-3) of 102% and a growth at 10 µM (SNB-19) of 79.1%. The growth at 10 µM (U-251) was 91.2%, the growth at 10 µM (NCI-H460) was 104% and the growth at 10 µM (SR) was 106%. It also gave a growth at 10 µM (OVCAR-5) of 97.9%, a growth at 10 µM (HOP-62) of 96.5% and a growth at 10 µM (MDA-MB-468) of 42.9%. The growth at 10 µM (OVCAR-8) was 84.2%, the growth at 10 µM (RXF 393) was 76.5% and the growth at 10 µM (NCI-H23) was 83.1%. It also gave a growth at 10 µM (SNB-75) of 57.4%, a growth at 10 µM (T47D) of 37.6% and a growth at 10 µM (IGROV-1) of 90.9%. For the same compound, the growth at 10 µM (SK-OV-3) was 90.3%, the growth at 10 µM (SK-MEL-5) was 63.4% and the growth at 10 µM (Malme-3M) was 111%. The growth at 10 µM (A498) was 82.2%, the growth at 10 µM (UO-31) was 64.2% and the growth at 10 µM (SN12C) was 85.1%. It also gave a growth at 10 µM (HOP-92) of 75.3%, a growth at 10 µM (NCI-H522) of 70.4% and a growth at 10 µM (SK-MEL-2) of 89.9%. It also gave a growth at 10 µM (SF-539) of 89.1%, a growth at 10 µM (LOX IMVI) of 80.7% and a growth at 10 µM (SF-295) of 102%. It also gave a growth at 10 µM (NCI-H322M) of 91.3%, a growth at 10 µM (HCC 2998) of 89.3% and a growth at 10 µM (UACC-62) of 59.4%. For the same compound, the growth at 10 µM (TK-10) was 84.7%, the growth at 10 µM (NCI/ADR-RES) was 76.8% and the inhibition of growth at 10 µM [3] was 14.4%. For the same compound, the growth at 10 µM (NCI-H226) was 78.8%.
